# Screening data (PubChem BioAssay)
# Sampled rows, rich in hits. Any-hit rate of the full collection: about 1.2%.
# CSN inh = blocks human CSN-mediated cullin deneddylation. Q92905. Purified CSN, SCF-Nedd8-OG deneddylation, fluorescence polarization. inhibition, % at 12.5 µM. actives 0.38% (n = 360,000). AID 651999;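 active = pattern-corrected inhibition above about 35%, with an unprinted fluorescence ratio check between 0.5 and 1.5, limit read from the data, passing the limit was not always enough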
# Target sequence (Q92905 whole entry, looked up, one chain of several): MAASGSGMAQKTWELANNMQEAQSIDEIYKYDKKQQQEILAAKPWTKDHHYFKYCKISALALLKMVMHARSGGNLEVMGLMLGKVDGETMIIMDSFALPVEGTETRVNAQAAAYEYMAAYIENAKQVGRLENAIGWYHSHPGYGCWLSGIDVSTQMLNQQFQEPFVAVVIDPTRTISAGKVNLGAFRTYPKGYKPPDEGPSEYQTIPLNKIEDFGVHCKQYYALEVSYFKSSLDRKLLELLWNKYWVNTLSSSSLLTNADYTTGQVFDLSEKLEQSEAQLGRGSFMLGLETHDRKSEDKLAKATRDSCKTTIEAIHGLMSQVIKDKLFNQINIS
#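 Test system: purified human Csn5 enzyme expressed in HEK293T cells. Amount: 0.24 nM enzyme. Reagent: SCFSkp2-Nedd8OG substrate at 10 nM final. Schedule: 90 min incubation of compound, enzyme and substrate at room temperature. Detection: fluorescence polarization. Read-out: % inhibition of substrate cleavage by Csn5.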
# HNF4A DNA FP = change in binding of human HNF4 alpha to DNA; activity change, % at 10 µM; actives 0.3% (n = 360,000); HNF4a-FITC DNA binding, fluorescence polarization, 1 h; in the data active = activity change above about 30%, passing the limit was not always enough
# TPT1 inh = inhibitors of Candida albicans tRNA 2'-phosphotransferase TPT1; recombinant caTPT1, FP RNA substrate dephosphorylation; inhibition, % at 5 µM; actives 0.81% (n = 300,000); AID 1962;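 active = inhibition above the mean of all tested compounds plus 3 SD, set per screening campaign, cut at about 24% in these data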
# Rtt109 Vps75 = blocks Candida albicans Rtt109/Vps75 acetyltransferase activity; inhibition, % at 34.9 µM; Q5AAJ8; AID 540336; purified Rtt109/Vps75, ThioGlo CoA-SH fluorescence, 4 h; actives 0.16% (n = 330,000);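 active = inhibition of at least 50% in every replicate; inconclusive = best replicate reaches 50% inhibition but some replicates fall short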
# TPT1 inh confirm = TPT1 (C. albicans) inhibition, confirmation | shares compounds with TPT1 inh | recombinant caTPT1, fluorescence polarization, RNase T1 coupled | inhibition, % at 5 µM | actives 74% (n = 2,400);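 active = inhibition above the primary screen limit, the mean inhibition of all tested compounds plus 3 SD, cut at about 25% in these data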
# RNase T1 counter = RNase T1 inhibition in TPT1 counter-screen. shares compounds with TPT1 inh. RNase T1 cleavage, fluorescence polarization, 1536-well. actives 83% (n = 2,400). inhibition, % at 5 µM;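 active = inhibition above the solvent-only control well mean plus 3 SD, limit set per screening run, cut at about 23% in these data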;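 note: inhibitors block cleavage so intact labeled substrate keeps polarization high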
# Target sequence (P00651 whole entry, looked up): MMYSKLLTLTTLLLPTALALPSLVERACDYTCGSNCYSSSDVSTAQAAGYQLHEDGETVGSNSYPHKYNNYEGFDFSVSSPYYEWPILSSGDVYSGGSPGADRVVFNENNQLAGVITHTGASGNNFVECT
# Hits are given with their value; 0 = inactive; ? = inconclusive; - = no result shown.
SMILES,CSN inh,HNF4A DNA FP,TPT1 inh,Rtt109 Vps75,TPT1 inh confirm,RNase T1 counter
O=C(CNC(=O)c1ccccc1)OCCCOC(=O)CNC(=O)c1ccccc1,0,0,0,0,-,-
CN(C)S(=O)(=O)c1cc(NC(=O)CN2CCCc3ccccc32)ccc1Cl,0,0,46,0,51,61
O=C1CSC(=S)N1N=Cc1c(F)cccc1Cl,0,0,-,-,-,-
O=C(COC(=O)COc1ccccc1)NCCC1=CCCCC1,0,0,-,0,-,-
O=C1c2ccccc2S(=O)(=O)c2cc(N3CCC4(CC3)OCCO4)ccc21,-,-,30.4,-,45.2,55.9
CNC(=O)c1c(NC(=O)c2ccc(S(=O)(=O)N(C)c3ccccc3)cc2)sc2c1CCN(C(C)C)C2,-,-,125,-,161,149
O=S(=O)(Nc1cc(Cl)ccc1N1CCCCC1)c1cccs1,0,0,48.3,0,27.7,35.1
O=C(COC(=O)C1COc2ccccc2O1)Nc1ccccc1OC(F)F (centres undefined),0,0,-,0,-,-
O=C(O)COc1ccccc1/C=C1\SC(=S)N(/N=C/c2ccccc2O)C1=O,0,0,0,0,-,-
O=C(NC1CCCCCC1)c1ccc(Br)o1,0,0,0,0,-,-
CCN1C(=O)[C@H]2[C@H]3CN=C(SCc4ccc(C)cc4)N3[C@@](CC)(C(=O)OC)[C@H]2C1=O,0,0,-,0,-,-
CCn1c(=S)sc2c(=O)n(-c3ccccc3)c(SC)nc21,0,0,0,0,-,-
C#CCOc1c(Cl)cc(/C=C2/C(=O)ON=C2C)cc1OC,0,0,0,0,-,-
O=C(C[n+]1cccc2ccccc21)c1ccc(Cl)cc1,0,0,0,0,-,-
O=C1CC(=O)N(Cc2ccco2)C(=S)N1,61.5,0,111.0,75.6,0,30.9
CCc1cc2c(N=Nc3c(O)[nH]c4ccccc34)ncnc2s1,0,0,0,0,-,-
COc1ccc(C2NC3=C(CCCC3)C(C#N)(C#N)C2(C#N)C#N)cc1 (centres undefined),-,-,33,-,34,47
CN(C)S(=O)(=O)c1ccc(NC(=O)CN2CCCc3ccccc32)cc1,0,0,51,0,42,54
N#Cc1cc(Sc2ccccn2)c([N+](=O)[O-])cc1C#N,0,0,38,0,36,45
COc1cc(/C=C2/C(=O)NN(c3ccc(Cl)cc3)C2=O)ccc1OC(=O)c1ccco1,0,0,0,0,-,-
CCOc1ccc(NS(=O)(=O)c2cc(C(=O)N3CCN(c4ccccc4O)CC3)ccc2Cl)cc1,0,0,-,0,-,-
O=C(C1=NN(c2ccccc2)C2C(=O)N(c3ccc(Cl)cc3)C(=O)C12)c1ccccc1 (centres undefined),0,0,33.2,0,0,35.2
COc1ccc(C2CC(c3ccccc3)=NN2c2ccc(/C=N/NC(=O)c3ccncc3)cc2)cc1 (centres undefined),0,0,66.2,0,51.6,67.6
O=[N+]([O-])C(/C=C(\Cl)[N+](=O)[O-])=C(N1CCCCC1)N1CCCCC1,0,0,35,0,42,58
CCn1c(SCc2nc3sc(C(=O)O)c(C)c3c(=O)[nH]2)nc2ccccc21,0,0,30.8,0,24.2,27.5
SMILES,CSN inh,HNF4A DNA FP,TPT1 inh,Rtt109 Vps75,TPT1 inh confirm,RNase T1 counter
O=C(O)c1ccc(-n2cccc2/C=C2/NC(=O)N(c3cccc(Cl)c3)C2=O)cc1,0,0,-,0,-,-
O=C1S/C(=C\c2ccc(N3CCOCC3)o2)C(=O)N1Cc1c(F)cccc1Cl,0,0,148,0,190,174
COC(=O)Cn1cc(/C=C/c2cc[n+](C)cc2)c2ccccc21,0,0,34.6,0,40.5,48.5
C=CCOc1ccc(/C=C/C(=O)OCC(=O)NCC(=O)Nc2c(C)cc(C)cc2C)cc1,0,0,0,0,-,-
CCS(=O)(=O)N1CCC(NC(=O)C(Cc2ccc(OC)c(OC)c2)NC(C)=O)CC1 (centres undefined),0,0,0,0,-,-
CCSC1=NSC2=NC(=O)/C(=C\c3coc4ccccc4c3=O)C(=N)N12,0,0,55,0,0,0
Cc1ccc(C2=NOC(=O)/C2=C\c2ccc(C)o2)cc1,0,0,40.4,0,0,0
CCCn1c2c(c(O)c(C(=O)NC)c1=O)CCCC2,0,0,37.8,0,0,0
COC1=C/C(=C/c2c(O)c(C#N)c3ccccn23)C=CC1=O,0,0,30,0,0,0
O=[N+]([O-])c1c(Nc2ccccn2)cc(Cl)c2nonc12,0,0,128.2,0,135.2,130.1
COC(=O)c1cccc(Cn2c(Cl)c(/C=N/Nc3ccccc3C)sc2=O)c1,0,0,29.0,0,34.8,42.1
Cc1cccc(N=Cc2[nH]c3ccc(Br)c(Cl)c3c2O)c1,0,0,112.5,0,72.8,76.9
COc1ccccc1CNC(=O)CN(C)CC(=O)Nc1ccccc1Br,0,0,-,0,-,-
Cc1cc[n+](-c2nc3ccccc3nc2[N-]S(=O)(=O)c2ccccc2)cc1,0,0,0,0,-,-
Cc1ccc(N/C=C2/Sc3ccccc3NC2=O)cc1,0,0,28,0,47,53
COc1ccc(C(=O)N2CCOC2CNC(=O)C(=O)NCCc2ccccc2OC)cc1 (centres undefined),0,0,0,0,-,-
CCn1c(N)nc2c1c(=O)n(C)c(=O)n2C,0,0,0,0,-,-
O=C(CCN1C(=O)/C(=C/c2ccccc2Cl)SC1=S)Nc1ccccc1C(=O)O,0,0,0,0,-,-
CCOC(=O)N1CCN(C(=O)c2ccc(NC(C)=O)cc2)CC1,0,0,0,0,-,-
O=C1/C(=C/N(C(=O)c2ccco2)c2ccc(Cl)cc2)Sc2ccccc21,0,0,68.9,0,70.3,82.4
CC(=O)c1cc2c(cc1C)CCCC2(C)C,0,0,-,-,-,-
CCc1ccc2[nH]c(O)c(N=Nc3nc(-c4ccccc4)cs3)c2c1,0,0,43,0,26,40
Cc1ccc(S(=O)(=O)CCC(=O)NC2CCCC2)cc1,0,0,0,0,-,-
O=C(Cc1ccccc1)Nc1cccc(-c2nc3ncccc3o2)c1,0,0,0,0,-,-
Cc1ccccc1N=C1NC(=O)/C(=C/c2cccn2C)S1,0,0,37.9,0,28.5,38.8
O=C(O)CSc1nc2sc3c(c2c(=O)n1Cc1ccccc1)CCCCC3,0,0,0,0,-,-
COc1ccc(CCNC(=O)[C@@H](NC(=O)N2CC(=O)Nc3ccccc32)C(C)C)cc1OC,0,0,0,0,-,-
COc1ccc(/C=C/C(=O)c2ccncc2)c2ccccc12,0,0,63,0,73,81
Cc1ccc(S(=O)(=O)Nn2cnnc2)cc1,0,0,0,0,-,-
O=C1/C(=C/C=C/c2ccco2)SC(=S)N1NS(=O)(=O)c1ccccc1,0,0,85.2,0,66.6,34.1
